Results on four compounds are retold here after ChEMBL document CHEMBL1122353, “DNA binding studies of 7-bulky-substituted actinomycin analogues” (J Med Chem, 1983).

By ΔTm is commonly meant the shift of the melting midpoint relative to a reference.

Assay [1] has as its system Nucleic Acid. In words: Time constant of slowest dissociation step of drug from DNA complex. Type of assay: functional. An outline of the steps:
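Purified calf thymus DNA–drug complexes were held in 0.01 M phosphate buffer (pH 7.0) at 20 °C, with a DNA (nucleotide):drug ratio of 20:1. 5% NaDodSO4 was added to sequester free drug. Absorbance decay was followed over time at a wavelength chosen for each drug (430–492 nm). τ was taken as the time constant of the slowest dissociation step.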

Assay [2] concerns Nucleic Acid. The assay is described as follows: Increase in thermal denaturation temperature of calf thymus DNA. Type of assay: functional. Particulars: Bos taurus.
For another assay, the system named is DNA (Bos taurus). In words: Apparent binding constant for calf thymus DNA.

*1 amine or outer side, *2 acyl side, *3 side chain or, on linkers, in order; H or OH if unused. Where a SMILES comes first, the peptide text is derived from it. Bridges are numbered along the chain shown (N, C = ends). Roman numbers before positions name the chains, in order. [ ]: non-standard residue; d: D form. Actinocin(9to1) = Cc1c2oc3c(C)ccc(C(=O)[*:1])c3nc-2c(C(=O)[*:2])c(N)c1=O; NMeV = CN[C@H](C(=O)O)C(C)C; Sar = CNCC(=O)O

In turn, `Cc1c2oc3c(C)ccc(C(=O)N[C@@H]4C(=O)N[C@H](C(C)C)C(=O)N5CCC[C@H]5C(=O)N(C)CC(=O)N(C)[C@@H](C(C)C)C(=O)O[C@@H]4C)c3nc-2c(C(=O)N[C@@H]2C(=O)N[C@H](C(C)C)C(=O)N3CCC[C@H]3C(=O)N(C)CC(=O)N(C)[C@@H](C(C)C)C(=O)O[C@@H]2C)c(N)c1=O` (I: T[dV]P[Sar][NMeV] / II: T[dV]P[Sar][NMeV]; ester I:1-I:C, II:1-II:C; linker I:N-II:N via Actinocin(9to1)) returned a rel T with Nucleic Acid [1] of 100. Besides, the ΔTm with Nucleic Acid [2] was 8 °C.
With `Cc1c2oc3c(C)c(O)c(N)c(C(=O)N4OC(=O)[C@H](C(C)C)N(C)C(=O)CCNC(=O)[C@@H]5CCCN5C(=O)[C@H](C(C)C)NC(=O)[C@@H]4[C@@H](C)O)c3nc-2c(C(=O)N2OC(=O)[C@H](C(C)C)N(C)C(=O)CCNC(=O)[C@@H]3CCCN3C(=O)[C@H](C(C)C)NC(=O)[C@@H]2[C@@H](C)O)c/c1=N/Cc1ccc(Cl)c(Cl)c1`, the K app in the assay on DNA (Bos taurus) was 2.6e+07 M⁻¹. In addition, the rel T with Nucleic Acid [1] is 60. Moreover, the ΔTm in the assay with Nucleic Acid [2] was 7 °C.
For `Cc1c2oc3c(C)c(O)c(N)c(C(=O)N4OC(=O)[C@H](C(C)C)N(C)C(=O)CCNC(=O)[C@@H]5CCCN5C(=O)[C@H](C(C)C)NC(=O)[C@@H]4[C@@H](C)O)c3nc-2c(C(=O)N2OC(=O)[C@H](C(C)C)N(C)C(=O)CCNC(=O)[C@@H]3CCCN3C(=O)[C@H](C(C)C)NC(=O)[C@@H]2[C@@H](C)O)cc1=N`, in that order: 2.3e+07 M⁻¹, 125 and 8 °C.
As for `Cc1c2oc3c(C)c(O)c(N)c(C(=O)N4OC(=O)[C@H](C(C)C)N(C)C(=O)CCNC(=O)[C@@H]5CCCN5C(=O)[C@H](C(C)C)NC(=O)[C@@H]4[C@@H](C)O)c3nc-2c(C(=O)N2OC(=O)[C@H](C(C)C)N(C)C(=O)CCNC(=O)[C@@H]3CCCN3C(=O)[C@H](C(C)C)NC(=O)[C@@H]2[C@@H](C)O)c/c1=N/Cc1ccc[nH]1`, in the assay on DNA (Bos taurus), the K app came out at 9.2e+07 M⁻¹. For the same compound, in the assay on Nucleic Acid [1], the rel T turned out to be 225. In addition, in the assay on Nucleic Acid [2], the ΔTm stood at 16 °C.
